Measurements reported in ChEMBL document CHEMBL3352788, “Characterization of selective exosite-binding inhibitors of matrix metalloproteinase 13 that prevent articular cartilage degradation in vitro” (J Med Chem, 2014).
Each block holds one molecule with its values, some of them ahead of it.

Legend:
Collagenase 3 [1] = target: T1, Collagenase 3 (Homo sapiens, UniProt P45452); experiment: Competitive inhibition of full-length recombinant human MMP-13 assessed as fTHP-15 substrate hydrolysis by Lineweaver-Burke plot analysis
Method in brief: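 Pro-MMP-13 activated with 1 mM APMA for 2 h at 37 °C. Enzyme at 4 nM was incubated with fTHP-15 at 2–25 μM and varying inhibitor in Tris pH 7.5/NaCl/CaCl2/Brij-35 buffer at room temperature. Fluorescence was read at ex 324/em 393 nm, and rates were taken from the linear portion. Mechanism was assigned by a mixed-model nonlinear fit (α parameter) and confirmed by Lineweaver–Burke plots.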

Cytochrome P450 2C19 = Cytochrome P450 2C19 (Homo sapiens, UniProt P33261); experiment: Inhibition of CYP2C19 (unknown origin) using (S)-mephentoin substrate; type: ADME
Cytochrome P450 2C19, sequence (P33261 whole entry): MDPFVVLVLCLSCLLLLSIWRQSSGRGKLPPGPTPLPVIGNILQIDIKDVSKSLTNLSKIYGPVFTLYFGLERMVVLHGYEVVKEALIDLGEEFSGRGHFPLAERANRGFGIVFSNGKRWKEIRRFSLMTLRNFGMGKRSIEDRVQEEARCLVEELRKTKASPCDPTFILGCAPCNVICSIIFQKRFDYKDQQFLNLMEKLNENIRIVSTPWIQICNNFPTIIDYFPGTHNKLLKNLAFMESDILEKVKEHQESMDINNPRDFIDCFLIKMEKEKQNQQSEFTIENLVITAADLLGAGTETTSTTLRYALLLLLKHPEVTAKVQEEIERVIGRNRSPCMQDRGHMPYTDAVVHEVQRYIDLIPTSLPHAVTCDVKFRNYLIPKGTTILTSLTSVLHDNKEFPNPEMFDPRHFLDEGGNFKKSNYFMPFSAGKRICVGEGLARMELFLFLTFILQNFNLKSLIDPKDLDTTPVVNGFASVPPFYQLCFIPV
Method in brief: (§1)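 Human liver microsomes with probe substrate and an NADPH-regenerating system in 0.1 M potassium phosphate pH 7.4 at 37 °C, run in duplicate. Inhibitor at 0–20 μM (0–2.5 μM for one compound), eight concentrations. Reactions were stopped with acetonitrile/formic acid containing isotope-labelled internal standard, and metabolite area ratios were compared with and without inhibitor. IC50 was taken by linear interpolation between bracketing concentrations.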

Liver microsome [2] = experiment: Half life in human liver microsomes by LC-MS/MS analysis; type: ADME
Method in brief: (§2)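 Compound at 1 μM with 1 mg/mL liver microsomes in 100 mM potassium phosphate pH 7.4 at 37 °C with shaking. Reaction started with 1 mM NADPH (final). Aliquots were taken at 0, 5, 10, 20, 40 and 60 min and quenched in acetonitrile. Parallel incubations without NADPH were run.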

Cytochrome P450 2C8 = target: T2, Cytochrome P450 2C8 (Homo sapiens, UniProt P10632); experiment: Inhibition of CYP2C8 (unknown origin) using amodiaquine substrate; type: ADME; method in brief: as §1
T2 sequence (P10632 whole entry): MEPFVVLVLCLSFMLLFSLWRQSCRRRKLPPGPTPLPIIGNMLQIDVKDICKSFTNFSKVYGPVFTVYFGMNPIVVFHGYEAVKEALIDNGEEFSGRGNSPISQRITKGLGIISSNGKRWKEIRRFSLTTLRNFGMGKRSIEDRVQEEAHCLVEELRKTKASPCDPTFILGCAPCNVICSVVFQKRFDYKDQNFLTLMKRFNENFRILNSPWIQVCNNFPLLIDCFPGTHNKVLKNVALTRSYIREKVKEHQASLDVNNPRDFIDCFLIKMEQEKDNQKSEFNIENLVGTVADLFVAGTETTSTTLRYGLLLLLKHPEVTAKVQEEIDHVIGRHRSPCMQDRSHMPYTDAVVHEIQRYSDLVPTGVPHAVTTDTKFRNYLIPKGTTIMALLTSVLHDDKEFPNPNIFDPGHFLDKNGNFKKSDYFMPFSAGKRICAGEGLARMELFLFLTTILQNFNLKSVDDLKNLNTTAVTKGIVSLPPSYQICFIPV

Cytochrome P450 2C9 = Cytochrome P450 2C9 (Homo sapiens, UniProt P11712); experiment: Inhibition of CYP2C9 (unknown origin) using diclofenac substrate; type: ADME; method in brief: as §1
Cytochrome P450 2C9, sequence (P11712 whole entry): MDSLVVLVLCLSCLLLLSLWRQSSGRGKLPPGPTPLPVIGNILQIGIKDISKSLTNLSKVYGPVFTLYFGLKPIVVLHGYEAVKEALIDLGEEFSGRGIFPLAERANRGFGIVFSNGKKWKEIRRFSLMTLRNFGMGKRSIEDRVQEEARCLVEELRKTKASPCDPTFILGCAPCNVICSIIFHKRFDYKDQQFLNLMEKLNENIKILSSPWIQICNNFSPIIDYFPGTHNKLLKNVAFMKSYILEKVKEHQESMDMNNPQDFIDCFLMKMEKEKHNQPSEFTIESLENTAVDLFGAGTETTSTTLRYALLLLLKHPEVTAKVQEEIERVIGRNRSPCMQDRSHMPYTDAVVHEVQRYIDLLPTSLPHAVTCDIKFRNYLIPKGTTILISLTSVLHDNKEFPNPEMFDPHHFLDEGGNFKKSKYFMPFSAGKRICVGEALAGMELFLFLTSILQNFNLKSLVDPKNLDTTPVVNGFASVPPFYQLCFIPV

Cytochrome P450 3A4 [3] = target: T3, Cytochrome P450 3A4 (Homo sapiens, UniProt P08684); experiment: Inhibition of CYP3A4 (unknown origin) using testosterone substrate; type: ADME
T3 sequence (P08684 whole entry): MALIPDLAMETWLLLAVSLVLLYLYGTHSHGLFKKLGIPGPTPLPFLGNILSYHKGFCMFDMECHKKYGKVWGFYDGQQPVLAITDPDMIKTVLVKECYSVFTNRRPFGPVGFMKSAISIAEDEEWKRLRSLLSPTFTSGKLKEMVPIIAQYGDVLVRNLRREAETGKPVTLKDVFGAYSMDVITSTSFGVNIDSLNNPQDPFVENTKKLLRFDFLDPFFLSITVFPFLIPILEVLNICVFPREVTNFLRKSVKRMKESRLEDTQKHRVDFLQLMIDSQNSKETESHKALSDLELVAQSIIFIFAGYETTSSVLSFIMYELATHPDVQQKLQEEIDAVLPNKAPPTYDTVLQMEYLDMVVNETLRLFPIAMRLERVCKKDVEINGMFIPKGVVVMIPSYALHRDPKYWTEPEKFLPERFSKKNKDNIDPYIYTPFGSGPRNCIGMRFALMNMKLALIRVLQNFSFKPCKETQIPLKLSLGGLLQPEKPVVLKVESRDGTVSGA
Method in brief: (§3)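 Reactions stopped with acetonitrile/0.1% formic acid plus labelled internal standard. Metabolite measured by LC-MS area ratio. IC50 by linear interpolation.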

Cytochrome P450 1A2 = target: T4, Cytochrome P450 1A2 (Homo sapiens, UniProt P05177); experiment: Inhibition of CYP1A2 (unknown origin) using tacrin substrate; type: ADME; method in brief: as §1
T4 sequence (P05177 whole entry): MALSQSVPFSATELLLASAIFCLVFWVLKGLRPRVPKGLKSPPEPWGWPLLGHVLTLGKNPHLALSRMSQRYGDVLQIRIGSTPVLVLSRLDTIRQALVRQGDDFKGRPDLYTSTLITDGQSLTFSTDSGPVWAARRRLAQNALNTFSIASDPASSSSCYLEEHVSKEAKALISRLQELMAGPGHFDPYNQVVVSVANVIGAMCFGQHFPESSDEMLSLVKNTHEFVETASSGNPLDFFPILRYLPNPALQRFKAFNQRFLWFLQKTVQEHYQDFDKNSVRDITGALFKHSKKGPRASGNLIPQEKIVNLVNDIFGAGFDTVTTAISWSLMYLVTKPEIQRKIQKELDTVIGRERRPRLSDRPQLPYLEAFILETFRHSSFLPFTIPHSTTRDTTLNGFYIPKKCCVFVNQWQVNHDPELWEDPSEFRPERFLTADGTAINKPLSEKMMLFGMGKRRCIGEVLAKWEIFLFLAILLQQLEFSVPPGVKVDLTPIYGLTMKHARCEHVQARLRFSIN

Cytochrome P450 2B6 = target: T5, Cytochrome P450 2B6 (Homo sapiens, UniProt P20813); experiment: Inhibition of CYP2B6 (unknown origin) using bupropion substrate; type: ADME; method in brief: as §1
T5 sequence (P20813 whole entry): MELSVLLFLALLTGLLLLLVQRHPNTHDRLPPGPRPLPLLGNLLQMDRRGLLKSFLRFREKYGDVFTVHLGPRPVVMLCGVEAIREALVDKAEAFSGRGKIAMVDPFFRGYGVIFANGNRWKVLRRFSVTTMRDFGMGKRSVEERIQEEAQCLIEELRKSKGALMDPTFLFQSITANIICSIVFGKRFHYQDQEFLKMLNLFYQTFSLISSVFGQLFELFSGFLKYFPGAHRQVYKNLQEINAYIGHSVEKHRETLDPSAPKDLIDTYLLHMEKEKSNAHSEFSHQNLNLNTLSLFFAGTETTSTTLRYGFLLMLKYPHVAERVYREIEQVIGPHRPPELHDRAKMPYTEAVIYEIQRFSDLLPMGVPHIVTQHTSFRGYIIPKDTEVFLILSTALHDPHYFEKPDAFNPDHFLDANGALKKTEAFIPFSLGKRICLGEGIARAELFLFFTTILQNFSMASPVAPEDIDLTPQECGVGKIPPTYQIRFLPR

Cytochrome P450 3A4 [4] = target: T3, Cytochrome P450 3A4; experiment: Inhibition of CYP3A4 (unknown origin) using midazolam substrate; type: ADME; method in brief: as §3
Collagenase 3 [5] = target: T1, Collagenase 3; experiment: Non-competitive inhibition of full-length recombinant human MMP-13 assessed as fTHP-15 substrate hydrolysis
Collagenase 3 [6] = target: T1, Collagenase 3; experiment: Inhibition of full-length recombinant human MMP-13 assessed as bovine type-2 collagen hydrolysis after 22 hrs by fluorescence assay
Cytochrome P450 2D6 = Cytochrome P450 2D6 (Homo sapiens, UniProt P10635); experiment: Inhibition of CYP2D6 (unknown origin) using dextromethophan substrate; type: ADME; method in brief: as §1
Cytochrome P450 2D6, sequence (P10635 whole entry): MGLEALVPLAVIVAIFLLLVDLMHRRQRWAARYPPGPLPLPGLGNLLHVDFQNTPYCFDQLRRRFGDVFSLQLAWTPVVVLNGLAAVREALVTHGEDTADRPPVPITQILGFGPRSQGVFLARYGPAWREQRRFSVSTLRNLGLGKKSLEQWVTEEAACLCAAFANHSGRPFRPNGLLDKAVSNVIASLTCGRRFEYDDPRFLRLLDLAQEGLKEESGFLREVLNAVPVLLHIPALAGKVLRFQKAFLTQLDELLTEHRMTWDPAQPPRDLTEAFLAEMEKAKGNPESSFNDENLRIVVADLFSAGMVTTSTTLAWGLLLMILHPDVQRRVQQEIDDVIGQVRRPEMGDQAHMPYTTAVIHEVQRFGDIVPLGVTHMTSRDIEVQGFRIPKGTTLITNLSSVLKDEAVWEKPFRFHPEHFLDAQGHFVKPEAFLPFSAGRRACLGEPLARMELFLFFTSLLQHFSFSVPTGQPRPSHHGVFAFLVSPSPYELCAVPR

Liver microsome [7] = experiment: Half life in rat liver microsomes by LC-MS/MS analysis; type: ADME; method in brief: as §2
Liver = experiment: Half life in mouse liver microsomes by LC-MS/MS analysis; type: ADME; method in brief: as §2
Collagenase 3 [8] = target: T1, Collagenase 3; details: 50 uM

Kb (Collagenase 3 [1]): 1200 µM
SMILES: CC(=O)NO

SMILES: Cc1ccc(CSc2nc3c(c(=O)[nH]2)CCC3)cc1
IC50 (Cytochrome P450 2C19): 7.9 µM
t1/2 (Liver microsome [2]): 7.3 min
IC50 (Cytochrome P450 2C8): > 20 µM
IC50 (Cytochrome P450 2C9): 8.8 µM
IC50 (Cytochrome P450 3A4 [3]): > 20 µM
IC50 (Cytochrome P450 1A2): 3.7 µM
IC50 (Cytochrome P450 2B6): > 20 µM
IC50 (Cytochrome P450 3A4 [4]): > 20 µM
IC50 (Collagenase 3 [5]): 2.4 µM
IC50 (Collagenase 3 [6]): 0.4 µM
IC50 (Cytochrome P450 2D6): > 20 µM

t1/2 (Liver microsome [2]): 44.1 min
t1/2 (Liver microsome [7]): 26.5 min
t1/2 (Liver): 12.3 min
SMILES: CCN(CC)CCNC(=O)c1c(C)[nH]c(/C=C2\C(=O)Nc3ccc(F)cc32)c1C [SUNITINIB]

inhibition (Collagenase 3 [8]): 70%
SMILES: O=C(O)CN(CCN(CC(=O)O)CC(=O)O)CC(=O)O
